Screening results as filed in PubChem BioAssay.
An excerpt weighted towards active compounds, which were near 2.5% of everything screened.
FN deposition inh – fibronectin deposition inhibition. inhibition, % at 12.6 µM. AID 743247. AH1F fibroblasts, Alexa488-fibronectin deposition fluorescence, overnight. 350,000 tested, 0.086% active;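 active = mean inhibition across replicates of 30% or more, regardless of how many single replicates reach that level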;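 note: positive control wells lacked labelled fibronectin entirely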
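test system = AH1F fibroblasts assembling fluorescent fibronectin matrix | quantity = 10000 AH1F cells per well | buffer or medium = DMEM plus 2% serum, read in PBS | doses = single dose, pinned | incubation = 1 h cell attachment, overnight exposure to compound and label | detection = fluorescence at 485 nm excitation, 525 nm emission | read-out basis = inhibition from reduced deposited-fibronectin fluorescence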
EWS-Fli block – inhibitors of EWS/Fli oncoprotein transcriptional activity | A673 NR0B1-luciferase reporter, viability-normalised | inhibition, % at 12.6 µM | 350,000 tested, 0.67% active;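 active = mean inhibition of at least 50% after viability correction, with every replicate also passing that limit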;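 note: firefly luciferase signal divided by Alamar Blue viability fluorescence both relative to DMSO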
N-glyco inh – blocks N-linked glycosylation in D54 reporter cells; D54 ERlucT glycosylation luciferase reporter, 24 h; percent of 100 nM tunicamycin response; reporter increase, % at 12.5 µM; 360,000 tested, 0.23% active;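 active = mean luciferase reporter signal, scaled so untreated is 0 and the glycosylation-blocking control 100, at or above a set limit in every replicate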;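 note: luciferase carries N-glycosylation sites so blocking glycosylation raises the light; 0% = median of neutral control wells and 100% = median of 100 nM tunicamycin wells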
PAX8 reporter – PAX8 transcriptional activity inhibition; AID 652154; RMG-I TPO-luciferase reporter, SteadyGlo, 24 h; 360,000 tested, 1.2% active; inhibition, % at 12.6 µM;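 active = mean replicate inhibition at least 60% with every replicate also reaching 60%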;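 note: luciferase light reporting Pax8 driven TPO promoter activity; plate controls were median of neutral control wells for no effect and mitoxantrone controls for full effect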
AF4-AF9 inh – MLL-AF4/AF9 protein interaction inhibition; P42568; inhibition, % at 10 µM; AID 651704; 350,000 tested, 0.47% active; AlphaScreen, biotin-AF4 peptide binding to FLAG-AF9;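 active = every replicate reaching a set inhibition limit, whatever the replicate mean, cut at about 25% in these data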;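 note: 0% = plate neutral control median and 100% = total signal loss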
Target sequence (P42568 whole entry, looked up): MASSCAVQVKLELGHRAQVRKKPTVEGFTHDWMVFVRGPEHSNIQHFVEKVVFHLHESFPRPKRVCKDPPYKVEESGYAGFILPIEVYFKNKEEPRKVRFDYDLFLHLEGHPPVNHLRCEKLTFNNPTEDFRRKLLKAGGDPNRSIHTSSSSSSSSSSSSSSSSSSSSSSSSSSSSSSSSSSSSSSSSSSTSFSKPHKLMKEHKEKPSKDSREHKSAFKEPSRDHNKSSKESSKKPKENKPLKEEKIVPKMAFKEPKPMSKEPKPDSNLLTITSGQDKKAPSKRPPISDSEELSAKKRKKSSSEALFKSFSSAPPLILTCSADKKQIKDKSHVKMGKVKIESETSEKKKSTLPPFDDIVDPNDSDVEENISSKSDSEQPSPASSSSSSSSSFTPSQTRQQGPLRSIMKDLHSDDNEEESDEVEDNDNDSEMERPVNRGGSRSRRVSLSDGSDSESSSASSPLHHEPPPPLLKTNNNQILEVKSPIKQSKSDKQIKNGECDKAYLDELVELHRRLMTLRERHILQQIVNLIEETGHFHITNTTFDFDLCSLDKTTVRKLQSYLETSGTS
Env fusion inh – inhibitors of HIV Env-mediated cell fusion | HeLa-JRFL Env/CEM21 cell fusion, luciferase | inhibition, % at 12.3 µM | 360,000 tested, 1.1% active;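 active = mean replicate inhibition score of at least 50 and every replicate individually at or above 50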;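 note: 0% = plate neutral controls and 100% = maraviroc near 300 nM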
* marks the source's active call; other numbers are inactive results; ? = inconclusive; . = no result given; ! = not active in a repeat; [ ] = dose if it differs, or a comment.

SMILES | FN deposition inh | EWS-Fli block | N-glyco inh | PAX8 reporter | AF4-AF9 inh | Env fusion inh
Cc1ccc(OCC(=O)NC(=S)Nc2ccccn2)c(Br)c1 | -4 | 52* | -21 | -196 | 0 | -2
Cc1ccc(N=Nc2ccc(O)c3ncccc23)cc1 | 13 | 41 | -17 | 9 | 0 | ?
CCC(=O)NC(c1cccs1)c1ccc2cccnc2c1O (stereo not given) | 4 | 16 | -11 | 66* | ? | -5
Cc1cc(Sc2nnc(/N=C/N(C)C)s2)c2ccccc2n1 | -3 | 5 | 15 | 85* | . | 56*
CCCCN1CC(COCc2ccccc2)Oc2cccc(Oc3ccc(OC)cc3)c2S1(=O)=O (stereo not given) | -3 | 9 | -3 | 17 | -1 | 11
C[C@H](CO)N1C[C@H](C)[C@H](CN(C)S(=O)(=O)c2ccccc2)Oc2ccc(NS(=O)(=O)c3ccc(Cl)cc3)cc2CC1=O | . | -9 | . | 9 | 2 | 56*[16.7 µM]
C[C@H](NC(=O)C[C@@H]1CC[C@H](NC(=O)CN2CCOCC2)[C@@H](CO)O1)c1ccccc1 | 3 | -3 | . | -21 | 0 | -2[16.7 µM]
COc1ccc2c3c(n(C)c2c1)[C@@H](CO)NCC31CCN(S(=O)(=O)c2cccc(C)c2)CC1 | 11 | 1 | . | . | 27* | .
CC(=O)CC1c2ccccc2C=C(c2ccsc2)N1c1ccc(-c2cccs2)cc1 (stereo not given) | 2 | 17 | . | 75* | 1 | 7
C[C@@H]1CN([C@@H](C)CO)C(=O)c2cc(NS(=O)(=O)c3ccccc3)ccc2O[C@@H](C)CCCCO[C@@H]1CN(C)CC1CCCCC1 | . | 9 | . | 19 | 8 | 8[16.7 µM]
COc1cc(CNc2ncnc3c2ncn3[C@H]2CN(Cc3ccc(-c4ccccc4)cc3)C[C@@H](CO)O2)cc(OC)c1OC | 5 | 35 | 4 | 94* | 1 | 51
O=C(Nc1cc(F)ccc1F)N1C[C@@H]2[C@H](c3ccccc31)[C@H](CO)N2Cc1ccncc1 | . | 3 | . | 15 | 0 | .
C[C@@H]1CCCCO[C@@H](CN(C)C(=O)Nc2ccccc2)[C@H](C)CN([C@H](C)CO)C(=O)c2cc(NC(=O)Nc3ccc(C(F)(F)F)cc3)ccc2O1 | . | 6 | . | 86* | 1 | .
COc1ccccc1-c1ccc2c(c1)C(C)(Cc1cccc(C#N)c1)C(=O)N2 (stereo not given) | -2 | 8 | -4 | 2 | 1 | 101*
Cc1ccc(S(=O)(=O)N(C)C[C@H]2Oc3cc(C#Cc4ccncc4)ccc3S(=O)(=O)N([C@H](C)CO)C[C@@H]2C)cc1 | 3 | -3 | . | -40 | 0 | .
C[C@@H]1CCCCO[C@H](CN(C)Cc2ccc(C(F)(F)F)cc2)[C@H](C)CN([C@H](C)CO)C(=O)c2cc(N(C)C)ccc2O1 | . | 11 | . | 14 | 35* | 33[16.7 µM]
C[C@@H]1CCCCO[C@@H](CN(C)Cc2ccc3c(c2)OCO3)[C@H](C)CN([C@H](C)CO)C(=O)c2cc(NC(=O)Nc3cccc4ccccc34)ccc2O1 | . | 71* | . | 37 | . | 1[16.7 µM]
COc1ccc2c3c(n(C)c2c1)[C@H](CO)NCC31CN(Cc2ccccc2Cl)C1 | 5 | -5 | . | 6 | 43* | .
C[C@@]12C(=O)Nc3ccccc3C(=O)N1[C@H]1c3cc(Cl)ccc3OC[C@@H]1[C@@H]2c1ccccc1 | -2 | 41 | 6 | -5 | 5 | -2
O=C1[C@H]2[C@@H](c3ccc(F)cc3)N3C(=O)N(c4ccccc4)C(=O)[C@@]3(Cc3ccc(Cl)cc3)[C@H]2C(=O)N1C1CCCCC1 | 15 | 9 | 0 | 17 | 1 | 100*
Fc1ccc(F)c(CN2[C@@H]3CNC[C@H]2C3c2ccc(-c3ccncc3)cc2)c1 (stereo not given in full) | -13 | -4 | . | . | 26*! | .
O=C(Nc1nc(-c2ccccc2)cs1)c1ccccc1NS(=O)(=O)c1ccc(F)cc1 | 9 | . | -5 | 86* | . | 64*
COc1cccc(OCCSc2nnc3sc4ccccc4n23)c1 | . | . | 0 | . | . | .
COc1ccc2c(c1)OC[C@H]1[C@H]2N2C(=O)c3cc(C)ccc3NC(=O)[C@@]2(C)[C@H]1c1ccccc1 | . | . | 39* | . | . | .
CCCCCCSc1ccc([C@@H]2[C@@H]3C(=O)N(C)C(=O)[C@@H]3[C@]3(C(=O)OC)CCCCN23)cc1OC | 1 | 0 | -8 | -2 | 2 | 7
SMILES | FN deposition inh | EWS-Fli block | N-glyco inh | PAX8 reporter | AF4-AF9 inh | Env fusion inh
Cc1noc(C)c1NC(=O)Nc1ccc2c(c1)C(=O)N([C@@H](C)CO)C[C@H](C)[C@H](CN(C)Cc1ccc(C(F)(F)F)cc1)OCCCC[C@H](C)O2 | . | 18 | . | 1 | 11 | 39[16.7 µM]
CN1CC(c2ccccc2Cl)C2(COc3ccccc3C2=O)C12C(=O)Nc1ccccc12 (stereo not given) | -12 | . | -7 | 40 | . | 78*
CCCC#Cc1ccc2c(c1)O[C@H](CN(C)CCC)[C@H](C)CN([C@H](C)CO)S2(=O)=O | . | 9 | . | . | 2 | 1[16.7 µM]
C[C@@H]1CCCCO[C@H](CN(C)C(=O)Cc2ccccc2)[C@@H](C)CN([C@H](C)CO)C(=O)c2cc(NC(=O)Nc3ccc(C(F)(F)F)cc3)ccc2O1 | . | -11 | . | -6 | -3 | -6[16.7 µM]
CO[C@@H]1CC[C@H]2CCOc3ccc(C#N)cc3C(=O)N(C)C[C@@H](OC)[C@@H](C)C(=O)N(C)C[C@H]1O2 | 4 | 11 | . | -6 | 1 | 2[16.7 µM]
O=C(Cc1ccccn1)NCC[C@H]1CC[C@@H](NC(=O)Nc2ccc(C(F)(F)F)cc2)[C@@H](CO)O1 | -1 | -9 | . | 55 | 3 | -17[16.7 µM]
C[C@H](O)[C@@H]1C(=O)N2CCc3c([nH]c4cccc(-c5ccccc5)c34)[C@@H]2C[C@@H]1N(C)C(=O)OCc1ccccc1 | -4 | 5 | . | 31 | . | 71*
CN(C)S(=O)(=O)c1ccc(-c2csc(N/N=C/c3ccc(O)cc3)n2)cc1 | 0 | 56* | -14 | 30 | . | 29
C[C@@H]1CN([C@@H](C)CO)C(=O)Cc2cc(NS(C)(=O)=O)ccc2O[C@@H]1CN(C)S(=O)(=O)c1ccc(Cl)cc1 | . | -3 | . | -2 | -1 | -17[16.7 µM]
C[C@H]1CN([C@@H](C)CO)C(=O)c2cc(N(C)C)ccc2O[C@@H]1CN(C)Cc1ccc(-c2ccccc2)cc1 | . | 0 | . | -12 | 40* | .
CC[C@H](C)C(=O)O[C@H]1CCC=C2C=C[C@H](C)[C@H](CC[C@@H]3C[C@@H](O)CC(=O)O3)[C@H]21 | 7 | 8 | 54* | 31 | 2 | ?
COc1ccc(S(=O)(=O)Nc2ccc3c(c2)C(=O)N(C)C[C@@H](OC)[C@H](C)CN(Cc2cc(F)ccc2F)[C@H](C)CO3)cc1 | -12 | 5 | . | . | 3 | 27[16.7 µM]
COc1cccc(S(=O)(=O)N2C[C@H](O)COC[C@@H]3O[C@H](CC(=O)N4CCOCC4)CC[C@H]32)c1 | -6 | 3 | . | -1 | -1 | .
